According to ChEMBL document CHEMBL3124881, “New perspectives on the synthesis and antichagasic activity of 3-alkoxy-1-alkyl-5-nitroindazoles” (Eur J Med Chem, 2014):

Experiments:
Vero = assay: Cytotoxicity against African green monkey Vero cells assessed as cell viability after 72 hrs by propidium iodide staining-based flow cytometric analysis; conditions: Chlorocebus sabaeus
Outline: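 Vero cells in RPMI with 10% inactivated FBS at 37 °C, 5% CO2, treated 72 h across 1–100. Stained with propidium iodide, then fluorescein diacetate (100 ng/mL), each 10 min at 28 °C in the dark. Cells spun at 400 g, washed in PBS, analysed by flow cytometry. % viability versus control; IC50 by linear regression.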

Trypanosoma cruzi [1] = assay: Antitrypanosomal activity against Trypanosoma cruzi (IRHOD/CO/2008/SN3) amastigotes infected in African green monkey Vero cells after 72 hrs by Giemsa staining-based microscopic analysis; type: functional, organism-based
Outline: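 SN3 strain. Vero cells in RPMI with 10% inactivated FBS at 37 °C, 5% CO2, seeded at 1 × 10⁴ cells/well on coverslips and grown 2 days. Infected with metacyclic forms at 10:1 for 24 h, then washed. Drugs at 100, 50, 25, 10 and 1 for 72 h. Methanol fixation, Giemsa stain, amastigotes counted over 200 host cells. IC50 by linear regression; mean of four experiments.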

Trypanosoma cruzi [2] = assay: Antitrypanosomal activity against Trypanosoma cruzi (IRHOD/CO/2008/SN3) trypomastigotes infected in Balb/c albino mouse after 24 hrs by Neubauer chamber counting analysis; type: functional, organism-based
Outline: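 Blood taken at the day-7 parasitemia peak from BALB/c mice infected with SN3. Diluted with uninfected murine blood to 4 × 10⁶ trypomastigotes/mL, then 1:2 in RPMI 1640 (2 × 10⁶/mL). Drugs (DMSO stocks) at 100, 50, 25, 10 and 1; incubated 24 h at 4–8 °C. Neubauer chamber counts; IC50 by linear regression; three repeats.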

[3] = Selectivity index, ratio of IC50 for African green monkey Vero cells to IC50 for Trypanosoma cruzi (IRHOD/CO/2008/SN3) trypomastigotes; type: toxicity, cell-based; conditions: read-out: Ratio IC50
Outline: (§1)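 SI calculated as IC50 on Vero cells divided by IC50 on the corresponding parasite form (epimastigote, amastigote or trypomastigote).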

[4] = Selectivity index, ratio of IC50 for African green monkey Vero cells to IC50 for Trypanosoma cruzi (IRHOD/CO/2008/SN3) amastigotes; type: toxicity, cell-based; conditions: read-out: Ratio IC50; outline: as §1
[5] = Selectivity index, ratio of IC50 for African green monkey Vero cells to IC50 for Trypanosoma cruzi (IRHOD/CO/2008/SN3) epimastigotes; type: toxicity, cell-based; conditions: read-out: Ratio IC50; outline: as §1
Trypanosoma cruzi [6] = assay: Antitrypanosomal activity against Trypanosoma cruzi (IRHOD/CO/2008/SN3) epimastigotes after 72 hrs by Neubauer chamber counting analysis; type: functional, organism-based
Outline: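 SN3 epimastigotes grown in MTL medium with 10% inactivated FBS at 28 °C. Compounds dissolved in DMSO (0.01% final) and added at 100, 50, 25, 10 and 1. Parasites counted at 72 h in a Neubauer haemocytometer. IC50 from linear regression of Kc values; averages of four experiments.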

Row | SMILES | IC50 (Vero) [µM] | IC50 (Trypanosoma cruzi [1]) [µM] | IC50 (Trypanosoma cruzi [2]) [µM] | selectivity ratio [3] | selectivity ratio [4] | selectivity ratio [5] | IC50 (Trypanosoma cruzi [6]) [µM]
1 | CN(CCOCCn1nc(OCc2ccccc2)c2cc([N+](=O)[O-])ccc21)CCOCCn1nc(OCc2ccccc2)c2cc([N+](=O)[O-])ccc21 | 128 | 16.5 | 16.5 | 7.8 | 7.8 | 4.8 | 26.6
2 | CNCCOCCn1nc(OC)c2cc([N+](=O)[O-])ccc21 | 87.6 | 23.4 | 20.5 | 4.3 | 3.7 | 3.3 | 26.7
3 | COc1nn(CCOCCN)c2ccc([N+](=O)[O-])cc12 | 87.2 | 26.5 | 20.7 | 4.2 | 3.3 | 3.2 | 27.3
4 | COc1nn(C)c2ccc([N+](=O)[O-])cc12 | 183 | 32.6 | 24.8 | 7.4 | 5.6 | 7.4 | 24.7
5 | COc1nn(CCOCCNCCOCCn2nc(OC)c3cc([N+](=O)[O-])ccc32)c2ccc([N+](=O)[O-])cc12 | 16.9 | 25.7 | 26.4 | 0.6 | 0.6 | 0.5 | 31.2
